Measurements of several laboratories.
Target: Serine/threonine-protein kinase WNK4 (WNK4, Homo sapiens, UniProt Q96J92)

Compound | assay | setting | remaining binding [%]
O=C(NCCCN1CCOCC1)c1ccc(Nc2nccc(-c3cc4ccccc4s3)n2)cc1 | binding, competition with immobilised ligand | 1 µM | 71
CC(=O)c1c(NS(C)(=O)=O)c2cc(-c3ccc(Cl)cc3)c(-c3ccc(Cl)cc3Cl)nc2n(C)c1=O | cell-free assay, competition with immobilised ligand | 1 µM | 96
COc1cnc(Nc2cccc(S(N)(=O)=O)c2)nc1N1CCN(c2ccccc2)CC1 | binding, competition with immobilised ligand | 1 µM | 82
COc1cccc(CNC(=O)c2nc3scc(COCc4ccc(C(=O)O)cc4)c3c(=O)[nH]2)c1 | cell-free assay, competition with immobilised ligand | 1 µM | 100
F[C@@H]1CCN(c2nccc(-c3cnn4ncccc34)n2)C1 | binding | 1 µM | 91
CC(=O)N1CCC(c2ccc(C(=O)NC(=N)N)cc2C(F)(F)F)CC1 | cell-free assay, competition with immobilised ligand | 1 µM | 100
CC1CCCN1c1nccc(-c2cnn3ncccc23)n1 (centres unmarked) | binding | 1 µM | 100
Cc1nc(Cc2cccc(C(F)(F)F)c2)sc1-c1ccc(C(N)=O)nc1 | cell-free assay, competition with immobilised ligand | 1 µM | 100
CNC(=O)[C@@H]1CC[C@@H](n2c(-c3ccc4cnccc4c3)nc3ccc(C(=O)NCc4cccc(C(N)=O)c4)cc32)C1 | binding, competition with immobilised ligand | 1 µM | 100
CN(C)CC#Cc1ccc(OCCCc2sc(N3CCc4cccc(C(=O)Nc5nc6ccccc6s5)c4C3)nc2C(=O)O)c(F)c1 | cell-free assay, competition with immobilised ligand | 1 µM | 81
O=C(Nc1c[nH]nc1C(=O)NC1CCNCC1)c1cc(F)cc(F)c1 | binding, competition with immobilised ligand | 1 µM | 100
O=C(c1ccc(Nc2nccc(-c3cc4ccccc4s3)n2)cc1)N1CCC(N2CCCC2)CC1 | binding, competition with immobilised ligand | 1 µM | 92
CN(c1nccc(-c2cnn3ncccc23)n1)C1CC1 | binding | 1 µM | 100
O=C(c1ccc(Nc2ncc(Cl)c(-c3cc4ccccc4s3)n2)cc1)N1CCC(N2CCCC2)CC1 | binding, competition with immobilised ligand | 1 µM | 86
COc1ccnn2ncc(-c3ccnc(N(C)C)n3)c12 | binding | 1 µM | 100
c1cncc(-c2cccc(Nc3nccc(NC4CCCCC4)n3)c2)c1 | binding, competition with immobilised ligand | 10 µM | 100
N[C@@H]1CCN(c2nccc(-c3cnn4ncccc34)n2)C1 | binding | 1 µM | 100
Cc1nc(N2CC[C@@H](O)C2)ncc1-c1cc(C(F)(F)F)cc2[nH]ncc12 | binding, competition with immobilised ligand | 1 µM | 95
COc1ncc2cc3ccccc3nc2c1C#N | cell-free assay, competition with immobilised ligand | 5 µM | 80
C[C@@H]1CCN(c2nccc(-c3cnn4ncccc34)n2)C1 | binding | 1 µM | 100
